Laboratory results from ChEMBL document CHEMBL1147133, “Identification of anthranilic acid derivatives as a novel class of allosteric inhibitors of hepatitis C NS5B polymerase” (J Med Chem, 2007).

How the values were obtained:
Hepatitis C virus [1] = experiment: Antiviral activity in Huh7 cells containing HCV 1b BB7 replicon; type: functional, organism-based, Hepacivirus hominis; details: genotype 1b, Huh-7
How it was run: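 Huh7 cells carrying the genotype 1b BB7 replicon were exposed to increasing compound concentrations for 3 days in DMEM with 2% FCS and no G418. HCV, ribosomal and GAPDH mRNA levels were measured by quantitative TaqMan RT-PCR. Values are averages of at least three determinations.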

[2] = Cytotoxicity against Huh7 cells by MTS assay; type: cell-based; details: Homo sapiens, Huh-7
Hepatitis C virus [3] = experiment: Inhibition of HCV 1b BK NS5B delta21 RNA polymerase expressed in Escherichia coli; parameters: species or system Hepatitis C virus subtype 1b
[4] = Inhibition of human DNA polymerase alpha
How it was run: (§1)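 The enzyme was incubated with compound in buffer containing four dNTPs spiked with [α-33P]TTP, with dNTPs and templates at their respective Km levels. Templates were poly(dA)-oligo(dT)12 for HIV RT, activated calf thymus DNA for CT pol α and human pol α/β, and singly primed M13 DNA for human pol γ. Reactions ran 1-2 h at 37 °C, and filtered product was counted. Values are averages of at least three determinations.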

[5] = Inhibition of human DNA polymerase gamma; how it was run: as §1
[6] = Inhibition of calf thymus DNA polymerase alpha; parameters: species or system Bos taurus; how it was run: as §1
[7] = Inhibition of HIV reverse transcriptase; parameters: species or system Human immunodeficiency virus; how it was run: as §1
[8] = Inhibition of RNA polymerase 2; parameters: species or system Homo sapiens
[9] = Inhibition of human DNA polymerase beta; how it was run: as §1

Row | Structure (SMILES) | IC50 (Hepatitis C virus [1]) [µM] | IC50 (Hepatitis C virus [3]) [µM] | IC50 [2] [µM] | further results
1 | CC(=O)c1cc(Cl)c(Cl)cc1NCC(=O)Nc1ccccc1C(=O)O | 10 | 0.03 | 123 | 
2 | CC(=O)c1cc(Br)c(Cl)cc1NCC(=O)Nc1ccccc1C(=O)O | 30 | 0.022 | > 117 | 
3 | CCc1cc(NCC(=O)Nc2ccccc2C(=O)O)c(C(C)=O)cc1Cl | 5 | 0.032 | 44 | 
4 | O=C(COc1cc(F)c(F)cc1F)Nc1ccccc1C(=O)O | > 11 | 1.27 | > 115 | 
5 | CC(=O)c1cc(Cl)c(C)cc1OCC(=O)Nc1ccccc1C(=O)O | > 11 | 0.14 | > 115 | 
6 | CC(=O)c1cc(F)ccc1OCC(=O)Nc1ccccc1C(=O)O | > 11 | 1.5 | > 115 | 
7 | CC(=O)c1cc(C)c(C)cc1NCC(=O)Nc1ccccc1C(=O)O | 32 | 0.21 | > 147 | 
8 | CC(=O)c1cc(Br)ccc1NCC(=O)Nc1ccccc1C(=O)O | 43 | 0.11 | > 128 | 
9 | O=C(CNc1ccc(Cl)c(Cl)c1)Nc1ccccc1C(=O)O | 13 | 0.2 | 47 | 
10 | CC(=O)c1cc(F)c(Cl)cc1OCC(=O)Nc1ccccc1C(=O)O | > 11 | 0.23 | > 115 | 
11 | CC(=O)c1cc(F)c(C)cc1NCC(=O)Nc1ccccc1C(=O)O |  | 7.47 |  | 
12 | CC(=O)c1cc(F)c(Br)cc1NCC(=O)Nc1ccccc1C(=O)O | 2 | 0.01 | > 122 | IC50 [4]: > 122 µM; IC50 [5]: > 24 µM; IC50 [6]: > 122 µM; IC50 [7]: > 122 µM; IC50 [8]: > 122 µM; IC50 [9]: > 122 µM
13 | CC(=O)c1cc(Cl)c(C)cc1NCC(=O)Nc1ccccc1C(=O)O | 3.1 | 0.08 | > 139 | 
14 | Cc1cc(OCC(=O)Nc2ccccc2C(=O)O)c(Br)cc1Cl | > 11 | 0.11 | > 115 | 
15 | CC(=O)c1cc(Cl)c(F)cc1OCC(=O)Nc1ccccc1C(=O)O | > 11 | 0.11 | > 115 | 
16 | O=C(COc1cc(Cl)c(Cl)cc1Cl)Nc1ccccc1C(=O)O | > 11 | 0.03 | > 115 | 
17 | CC(=O)c1cc(F)c(Cl)cc1NCC(=O)Nc1ccccc1C(=O)O | 2 |  | > 137 | IC50 [4]: > 137 µM; IC50 [5]: > 27 µM; IC50 [6]: > 137 µM; IC50 [7]: > 137 µM; IC50 [8]: > 137 µM; IC50 [9]: > 137 µM
18 | O=C(CNc1cccc(Br)c1)Nc1ccccc1C(=O)O |  | 0.87 |  | 
19 | CC(=O)c1cc(C)ccc1OCC(=O)Nc1ccccc1C(=O)O | > 11 | 2.8 | > 115 | 
20 | CC(=O)c1cc(C)c(Cl)cc1NCC(=O)Nc1ccccc1C(=O)O | 30 | 1.05 | > 139 | 
21 | CC(=O)c1cc(Cl)c(F)cc1NCC(=O)Nc1ccccc1C(=O)O | 17 | 0.18 | > 137 | 

Second part, led by results:

Row | IC50 (Hepatitis C virus [1]) [µM] | IC50 (Hepatitis C virus [3]) [µM] | Structure (SMILES) | IC50 [2] [µM] | further results
22 | 14 | 0.17 | CN(CC(=O)Nc1ccccc1C(=O)O)c1ccc(Cl)c(Cl)c1 | 47 | 
23 |  | > 37 | O=C(COc1ccccc1)Nc1ccccc1C(=O)O |  | 
24 |  | 3.23 | O=C(COc1ccc(Br)cc1)Nc1ccccc1C(=O)O |  | 
25 | > 11 | 0.45 | O=C(COc1ccc(Cl)cc1Cl)Nc1ccccc1C(=O)O | > 115 | 
26 |  | 1.14 | O=C(COc1cccc(Br)c1)Nc1ccccc1C(=O)O |  | 
27 |  | 5.1 | N#Cc1ccc(OCC(=O)Nc2ccccc2C(=O)O)cc1 |  | 
28 |  | > 28 | O=C(COc1ccc(Cl)cc1)Nc1ccc(C(=O)O)cc1 |  | 
29 |  | 50 | C[C@@H](Oc1ccc(Cl)cc1)C(=O)Nc1ccccc1C(=O)O |  | 
30 |  | > 33 | O=C(COc1ccc(Cl)cc1)Nc1cccc(C(=O)O)c1 |  | 
31 |  | 5.2 | O=C(COc1ccc(F)cc1)Nc1ccccc1C(=O)O |  | 
32 | 12 | 0.23 | CC(=O)c1cc(Cl)ccc1NCC(=O)Nc1ccccc1C(=O)O | > 144 | 
33 | > 11 | 0.53 | CC(=O)c1cc(Cl)ccc1OCC(=O)Nc1ccccc1C(=O)O | > 115 | 
34 | > 11 | 0.57 | COc1cc(Cl)ccc1OCC(=O)Nc1ccccc1C(=O)O | > 115 | 
35 | > 11 | 0.57 | Cc1cc(Cl)ccc1OCC(=O)Nc1ccccc1C(=O)O | > 115 | 
36 |  | > 30 | CC(C)(Oc1ccc(Cl)cc1)C(=O)Nc1ccccc1C(=O)O |  | 
37 |  | > 31 | COC(=O)c1ccccc1NC(=O)COc1ccc(Cl)cc1 |  | 
38 |  | 0.76 | C[C@H](Oc1ccc(Cl)cc1)C(=O)Nc1ccccc1C(=O)O |  | 
39 |  | 4.4 | O=C(CSc1ccc(Cl)cc1)Nc1ccccc1C(=O)O |  | 
40 | > 11 | 0.86 | CC(=O)c1ccc(Cl)cc1OCC(=O)Nc1ccccc1C(=O)O | > 115 | 
41 | 40 | 0.21 | O=C(CNc1ccc(F)c(Cl)c1)Nc1ccccc1C(=O)O | 155 | 
42 |  | 35 | COc1ccc(OCC(=O)Nc2ccccc2C(=O)O)cc1 |  | 
43 |  | 3.36 | CCC(=O)c1cc(Cl)ccc1NCC(=O)Nc1ccccc1C(=O)O |  | 
